Assay results reported in ChEMBL document CHEMBL3407388, “Synthesis, anticancer activity and molecular docking studies on a series of heterocyclic trans-cyanocombretastatin analogues as antitubulin agents” (2015).

Legend:
CCRF-CEM = test: Cytotoxicity against human CCRF-CEM cells assessed as growth inhibition after 48 hrs by SRB assay; type: functional
Summary of the method: (§1)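 NCI 60-cell panel; compounds passing a single-dose screen (10−5 M, 48 h) were tested at five 10-fold dilutions (10−4 to 10−8 M) with 48 h drug exposure. GI50 is the molar concentration giving 50% reduction in net cell growth relative to cell numbers on day 0.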

K562 = test: Cytotoxicity against human K562 cells assessed as growth inhibition after 48 hrs by SRB assay; type: functional; conditions: K562, 48 h; summary of the method: as §1
SR = test: Cytotoxicity against human SR cells assessed as growth inhibition after 48 hrs by SRB assay; type: functional
A549 = test: Cytotoxicity against human A549 cells assessed as growth inhibition after 48 hrs by SRB assay; type: functional; conditions: A549, 48 h; summary of the method: as §1
HOP-62 = test: Cytotoxicity against human HOP62 cells assessed as growth inhibition after 48 hrs by SRB assay; type: functional; conditions: HOP-62, 48 h; summary of the method: as §1
NCI-H322M = test: Cytotoxicity against human NCI-H322M cells assessed as growth inhibition after 48 hrs by SRB assay; type: functional; summary of the method: as §1
NCI-H522 = test: Cytotoxicity against human NCI-H522 cells assessed as growth inhibition after 48 hrs by SRB assay; type: functional; conditions: NCI-H522, 48 h; summary of the method: as §1
Malme-3M = test: Cytotoxicity against human MALME-3M cells assessed as growth inhibition after 48 hrs by SRB assay; type: functional; summary of the method: as §1
SK-MEL-2 = test: Cytotoxicity against human SK-MEL-2 cells assessed as growth inhibition after 48 hrs by SRB assay; type: functional; conditions: SK-MEL-2, 48 h; summary of the method: as §1
SK-MEL-28 = test: Cytotoxicity against human SK-MEL-28 cells assessed as growth inhibition after 48 hrs by SRB assay; type: functional; conditions: SK-MEL-28, 48 h; summary of the method: as §1
[1] = Cytotoxicity against human UACC257 cells assessed as growth inhibition after 48 hrs by SRB assay; type: functional; conditions: UACC-257, 48 h
ACHN = test: Cytotoxicity against human ACHN cells assessed as growth inhibition after 48 hrs by SRB assay; type: functional; summary of the method: as §1
[2] = Cytotoxicity against human Hs578T cells assessed as growth inhibition after 48 hrs by SRB assay; type: functional; conditions: Hs-578T; summary of the method: as §1
MDA-MB-468 = test: Cytotoxicity against human MDA-MB-468 cells assessed as growth inhibition after 48 hrs by SRB assay; type: functional; conditions: MDA-MB-468, 48 h; summary of the method: as §1
MV4-11 = test: Anti-leukemic activity against human MV4-11 cells assessed as cell dead after 24 to 48 hrs by annexin V-FITC/7-AAD staining-based flow cytometric analysis; type: functional; conditions: read-out: LD50 (the source's name)
Summary of the method: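 MV4-11 cells grown in IMDM with 10% FBS, penicillin and streptomycin, seeded at 5 × 10^5/ml and treated. At 24 and 48 h they were stained with annexin V-FITC plus 1 μg/ml 7-AAD. Percent dead cells (annexin V+) was read by flow cytometry and expressed relative to the DMSO vehicle control.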

[3] = Cytotoxicity against human EKVX cells assessed as growth inhibition after 48 hrs by SRB assay; type: functional; summary of the method: as §1
HOP-92 = test: Cytotoxicity against human HOP92 cells assessed as growth inhibition after 48 hrs by SRB assay; type: functional; conditions: HOP-92, 48 h; summary of the method: as §1
T47D = test: Cytotoxicity against human T47D cells assessed as growth inhibition after 48 hrs by SRB assay; type: functional
Tubulin (Homo sapiens) = Tubulin (Homo sapiens) (UniProt P68371+Q9H4B7+P0DPH7+P68366+Q13509+Q71U36+P04350+Q3ZCM7+P07437+P68363+Q9BQE3+Q6PEY2+Q13885+Q9BVA1+Q9BUF5); test: Inhibition of tubulin polymerization in human MV4-11 cells at 50 nM after 2 hrs by immunoblot analysis relative to control; type: cell-based
Summary of the method: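 MV4-11 AML cells were exposed for 2 h to 25, 50 or 100 nM compound. Free tubulin (supernatant) and polymerized tubulin (pellet) were separated and detected by anti-tubulin immunoblot.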

Compound | GI50 (CCRF-CEM) [nM] | GI50 (K562) [nM] | GI50 (SR) [nM] | GI50 (A549) [nM] | GI50 (HOP-62) [nM] | GI50 (NCI-H322M) [nM] | GI50 (NCI-H522) [nM] | GI50 (Malme-3M) [nM] | GI50 (SK-MEL-2) [nM] | GI50 (SK-MEL-28) [nM] | GI50 [1] [nM] | GI50 (ACHN) [nM] | GI50 [2] [nM] | GI50 (MDA-MB-468) [nM] | CC50 (MV4-11) [nM] | GI50 [3] [nM] | GI50 (HOP-92) [nM] | GI50 (T47D) [nM] | inhibition (Tubulin (Homo sapiens)) [%]
COc1cc(/C(C#N)=C/c2nc3ccccc3s2)cc(OC)c1OC | 55 | 51 | 107 | 379 | 1930 | 2290 | 22 | 515 | 287 | 1810 | > 100000 | 89 | 1290 | 84 | 233 | – | – | – | –
COc1ccc2[nH]cc(/C=C(\C#N)c3cc(OC)c(OC)c(OC)c3)c2c1 | 64 | 44 | 27 | 86 | 133 | 44 | 86 | 5850 | – | 92 | 10700 | 1660 | 124 | 35 | 467 | 485 | 83 | 65 | –
COc1cc(/C(C#N)=C/c2cc3ccccc3n2Cc2ccc(C#N)cc2)cc(OC)c1OC | 136 | 39 | – | 76 | 92 | 465 | 33 | – | 528 | 161 | 62 | 79 | 92 | 41 | 369 | – | 77 | 95200 | –
COc1cc(OC)cc(/C(C#N)=C/c2c[nH]c3ccccc23)c1 | 42 | 43 | 33 | 61 | 273 | – | 27 | – | 51 | 81 | – | – | 611 | 51 | 375 | 478 | 68 | – | –
COc1cc(/C(C#N)=C/c2cc3ccccc3[nH]2)cc(OC)c1OC | 17 | < 10 | < 10 | < 10 | < 10 | – | < 10 | 8280 | < 10 | – | 1060 | < 10 | < 10 | 22 | 44 | 1160 | < 10 | 2500 | > 50
COc1ccc(/C(C#N)=C/c2cc3ccccc3o2)cc1OC | 777 | 467 | 470 | 520 | 2290 | 6180 | 438 | 629 | 487 | 3510 | 18000 | 12400 | 1880 | 421 | > 20000 | – | 1130 | 996 | –
COc1cc(/C(C#N)=C/c2coc3ccccc23)cc(OC)c1OC | 1410 | 513 | 681 | 665 | 6980 | 19100 | 261 | 868 | 304 | 1610 | – | 1940 | 2030 | 237 | 4530 | – | 3020 | 811 | –
COc1cc(/C(C#N)=C/c2cc3ccccc3o2)cc(OC)c1OC | 24 | < 10 | < 10 | < 10 | < 10 | < 10 | < 10 | 59900 | < 10 | < 10 | 63200 | 217 | < 10 | 22 | 47 | 59 | < 10 | 4340 | > 50
COc1ccc(/C(C#N)=C/c2c[nH]c3ccccc23)cc1OC | 2740 | 1650 | 1450 | 5160 | 8690 | 24300 | 3050 | 9910 | 4700 | 6250 | 11900 | 23700 | 12900 | – | > 20000 | 18500 | 5260 | 6830 | –
COc1cc(OC)cc(/C(C#N)=C/c2nc3ccccc3s2)c1 | – | 333 | 402 | – | 3350 | > 10000 | – | 699 | 958 | 1980 | – | 518 | 2010 | 2040 | 4340 | – | 534 | 1180 | –
COc1cc(/C(C#N)=C/c2c[nH]c3ccccc23)cc(OC)c1OC | 58 | 40 | 22 | 78 | 82 | – | 37 | 12500 | – | 90 | 11300 | 1760 | 131 | 41 | 565 | 596 | 1010 | 58 | –
COc1ccc(/C(C#N)=C/c2cc3ccccc3[nH]2)cc1OC | 62 | 39 | 42 | 114 | – | 735 | 49 | – | 312 | 1940 | 27000 | 82 | 133 | 350 | – | 307 | 58 | 573 | –
